# Experimental data of several laboratories.
# Protocols differ between the studies behind these lines.
# CYP2C19: Cytochrome P450 2C19 (CYP2C19, Homo sapiens, UniProt P33261)
# UGT1A4: UDP-glucuronosyltransferase 1A4 (UGT1A4, Homo sapiens, UniProt P22310)
Compound,target or system,assay,test system,conditions,endpoint,value
COC(=O)C1CCN(C(=O)c2ccc(SCc3cnc4nc(N)nc(N)c4n3)nc2)CC1,CYP2C19,"enzyme activity, inhibitor, luciferase",,10 µM,inhibition,-2.45%
N=C(N)NCc1ccc(NC(=O)c2ccc(C(=O)Nc3cnc(C4=CCN(C(=N)N)CC4)cn3)cc2)cc1,NIH3T3,"cell growth or viability, MTS",,24 h,CC50,> 585 µM
O=C(Nc1c2c(cc3c1CCC3)CCC2)NS(=O)(=O)/C=C/c1nccs1,CYP2C19,"enzyme activity, inhibitor","human, liver microsomes","10 µM, pH 7.4",inhibition,10.7%
C[C@@H](Cn1ccc(-c2ccc(C#N)c(Cl)c2)n1)NC(=O)c1cc([C@@H](C)O)[nH]n1,UGT1A4,"enzyme activity, inhibitor","human, liver microsomes",,IC50,> 100 µM
CCOC(=O)C1CCCN1C(=O)c1ccc(NCc2cnc3nc(N)nc(N)c3n2)cc1 (stereo not shown),CYP2C19,"enzyme activity, inhibitor, luciferase",,10 µM,inhibition,-16.2%
COc1cc2c3c(n(CCCN4CCOCC4)c(=O)c2cc1OC)-c1cc2c(cc1C3=O)OCO2,,,"male beagle dog, plasma","intravenous, 10 mg/m², infusion",Cmax,106 ng/mL
COC(=O)C1CCN(C(=O)c2ccc(N(CCCO)Cc3cnc4nc(N)nc(N)c4n3)cc2)CC1,CYP2C19,"enzyme activity, inhibitor, luciferase",,10 µM,inhibition,-9.48%
CC(=O)c1cc(C(=O)N[C@@H](C)Cn2ccc(-c3ccc(C#N)c(Cl)c3)n2)[nH]n1,UGT1A4,"enzyme activity, inhibitor","human, liver microsomes",,IC50,> 50 µM
C[C@@H]1C[C@H](c2ccc(Br)cc2)c2c(cc3ccccn23)C(=O)O1 (racemic),HFF-1,"cell growth or viability, resazurin",,72 h,CC50,0.92 µM
N=C(N)NCc1ccc(NC(=O)C23CCC(C(=O)Nc4ccc(C5=CCN(C(=N)N)CC5)cc4)(CC2)CC3)cc1,NIH3T3,"cell growth or viability, MTS",,24 h,CC50,439 µM
COC(=O)C1CCN(C(=O)c2ccc(NCc3cnc4nc(N)nc(N)c4n3)cn2)CC1,CYP2C19,"enzyme activity, inhibitor, luciferase",,10 µM,inhibition,-1.34%
N=C(N)NCc1ccc(NC(=O)c2ccc(C(=O)Nc3ccc(C4=CCN(C(=N)N)CC4)cn3)cc2)cc1,NIH3T3,"cell growth or viability, MTS",,24 h,CC50,544 µM
[11CH3]Oc1cccc(CCc2cc(O)c(=O)[nH]n2)c1,"ATP-dependent translocase ABCB1 (Abcb1a, Mus musculus, UniProt P21447)",,"mouse, brain",5 min,tracer uptake,0.43 %ID/g
